Measured values reported in ChEMBL document CHEMBL4229342, “Synthesis of novel proxyphylline derivatives with dual Anti-Candida albicans and anticancer activity” (Eur J Med Chem, 2018).
The source made the active and inactive calls. The calls are words filed in the database; no cut-off is given here.

Columns and labels:
[1] = system: Candida albicans; assay: Antifungal activity against Candida albicans ATCC 90028 infected in Galleria mellonella larvae infected with 20 uM compound pre-treated cell suspensions assessed as cocoon formation incubated in dark for 144 hrs at 30 degC and measured every 24 hrs (reference value: 65%); type: organism-based
[2] = system: Candida albicans; assay: Induction of apoptosis in Candida albicans ATCC 90028 planktonic forms assessed as accumulation at subG1 phase at 4 to 16 ug/ml by ethidium bromide staining based gel electrophoresis and confocal laser scanning microscopy; type: functional, organism-based
[3] = system: Candida albicans; assay: Induction of apoptosis in Candida albicans ATCC 90028 protoplast assessed as viable cells at 20 uM after 48 hrs Annexin V-FITC/propidium iodide staining based flow cytometric analysis (reference value: 96.38 +/- 2.05%); type: functional
[4] = system: Candida albicans; assay: Disruption of cell wall in Candida albicans SC5314 assessed as decrease in chitin level after 18 hrs by calcofluor white staining-based flow cytometric analysis; type: functional, organism-based
[5] = system: Candida albicans; assay: (§1) Antifungal activity against Candida albicans ATCC 90028 infected in Galleria mellonella larvae infected with 20 uM compound pre-treated cell suspensions assessed as larvae survival incubated in dark for 144 hrs at 30 degC and measured every 24 hrs (reference value: 80%); type: functional
[6] = system: Candida albicans; assay: Inhibition of biofilm formation of Candida albicans ATCC 90028 up to 20 uM […] by XTT assay; type: functional, organism-based
[7] = system: Candida albicans; assay: Disruption of cell wall in Candida albicans SC5314 assessed as decrease in chitin level by measuring chitin mean staining index at 0.07 uM after 18 hrs by calcofluor white staining-based flow cytometric analysis (reference value: 496 +/- 51); type: functional
[8] = system: Candida albicans; assay: Induction of apoptosis in Candida albicans ATCC 90028 protoplast assessed as late apoptotic cells at 20 uM after 48 hrs Annexin V-FITC/propidium iodide staining based flow cytometric analysis (reference value: 0.3 +/- 0.30%); type: functional
[9] = system: Candida albicans; assay: Ratio of MFC for fungicidal activity against Candida albicans ATCC 90028 assessed as reduction in cell viability in RPMI medium in presence of sorbitol to MFC for fungicidal activity against Candida albicans ATCC 90028 assessed as reduction in cell viability in RPMI medium in absence of sorbitol; type: functional
[10] = system: Candida albicans; assay: as §1, with “reduction in fungal burden” for “larvae survival incubated”, “by hematoxylin and eosin staining-based light microscopic analysis” for “(reference value: 80%)”; type: functional, organism-based
[11] = system: Candida albicans; assay: Induction of exochitinase release in Candida albicans ATCC 90028 assessed as p-nitrophenyl release from chitobioside substrate C at 20 uM by chitinolytic activity assay; type: functional, organism-based
[12] = system: Candida albicans; assay: Antibiofilm activity in Candida albicans ATCC 90028 assessed as early apoptotic morphological changes by measuring crescent-shaped nuclei at 20 uM after 18 hrs by acridine orange/ethidium bromide staining-based confocal laser scanning fluorescence microscopic analysis; type: functional
Summary of the method: (§2)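 Unfixed biofilm cells were dual-stained in situ with acridine orange and ethidium bromide, each at 100 µg/mL. Confocal fluorescence and DIC imaging scored green AO nuclei, crescent-shaped chromatin, reddish-orange late apoptotic/necrotic cells and EB uptake, against untreated control biofilm. […]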

[13] = system: Candida albicans; assay: Induction of apoptosis in Candida albicans ATCC 90028 planktonic forms assessed as increase in DNA damage at 4 ug/ml by ethidium bromide staining based gel electrophoresis and confocal laser scanning microscopy; type: functional, organism-based
[14] = system: Galleria mellonella; assay: Toxicity in Candida albicans ATCC 90028 infected Galleria mellonella larvae infected with 20 uM compound pre-treated cell suspensions assessed as improvement in larvae health index scores incubated in dark for 144 hrs at 30 degC and measured every 24 hrs; type: organism-based; conditions: in vivo
[15] = system: Candida albicans; assay: Fungicidal activity against Candida albicans ATCC 90028 assessed as log reduction in cell viability at 10 uM in RPMI medium in presence of sorbitol; type: functional
[16] = system: Candida albicans; assay: Induction of endochitinase release in Candida albicans ATCC 90028 assessed as p-nitrophenyl release from triacetylochitotriose substrate A at 20 uM by chitinolytic activity assay; type: functional, organism-based
[17] = system: Candida albicans; assay: Antifungal activity against Candida albicans ATCC 90028 infected in Galleria mellonella larvae infected with 20 uM compound pre-treated cell suspensions assessed as melanization incubated in dark for 144 hrs at 30 degC and measured every 24 hrs (reference value: 65%); type: functional
[18] = system: Candida albicans; assay: Induction of apoptosis in Candida albicans ATCC 90028 protoplast assessed as early apoptotic cells at 20 uM after 48 hrs Annexin V-FITC/propidium iodide staining based flow cytometric analysis (reference value: 3.00 +/- 1.65%); type: functional
[19] = system: Candida albicans; assay: as §1, with “reduction in fungal cell nodules” for “larvae survival incubated”, “by hematoxylin and eosin staining-based light microscopic analysis” for “(reference value: 80%)”; type: functional, organism-based
[20] = system: Candida albicans; assay: Antibiofilm activity in Candida albicans ATCC 90028 assessed as increase in chitin distribution within biofilm cells at 248 uM after 18 hrs by calcofluor white staining-based confocal laser scanning microscopic analysis; type: functional, organism-based
[21] = system: Candida albicans; assay: Effect on dilpoid nuclei level in Candida albicans ATCC 90028 planktonic forms at 128 ug/ml by ethidium bromide staining based gel electrophoresis and confocal laser scanning microscopy; type: functional, organism-based
[22] = system: Candida albicans; assay: Induction of apoptosis in Candida albicans ATCC 90028 protoplast assessed as early apoptotic cells at 248 uM after 48 hrs Annexin V-FITC/propidium iodide staining based flow cytometric analysis (reference value: 3.00 +/- 1.65%); type: functional
[23] = system: Candida albicans; assay: Antibiofilm activity in Candida albicans ATCC 90028 assessed as cell membrane lysis at 248 uM after 18 hrs by acridine orange/ethidium bromide staining-based confocal laser scanning fluorescence microscopic analysis; type: functional, organism-based; summary of the method: as §2
[24] = system: Candida albicans; assay: Induction of chitinase release in Candida albicans ATCC 90028 assessed as p-nitrophenyl release from N-acetyl-beta-D-glucosaminide at 248 uM by chitinolytic activity assay; type: functional, organism-based
[25] = system: Candida albicans; assay: Effect on dilpoid nuclei level in Candida albicans ATCC 90028 planktonic forms at 0.03 ug/ml by ethidium bromide staining based gel electrophoresis and confocal laser scanning microscopy; type: functional, organism-based
[26] = system: Candida albicans; assay: Antibiofilm activity in Candida albicans ATCC 90028 assessed as late apoptotic morphological changes by measuring reddish-orange fluorescence at 248 uM after 18 hrs by acridine orange/ethidium bromide staining-based confocal laser scanning fluorescence microscopic analysis; type: functional, organism-based; summary of the method: as §2
[27] = system: Candida albicans; assay: Induction of endochitinase release in Candida albicans ATCC 90028 assessed as p-nitrophenyl release from triacetylochitotriose substrate A at 248 uM by chitinolytic activity assay; type: functional, organism-based
[28] = system: Candida albicans; assay: as §1, with “31” for “20”, “reduction in larval hemocytes” for “larvae survival”, “by hematoxylin and eosin staining-based light microscopic analysis” for “(reference value: 80%)”; type: functional, organism-based
[29] = system: Candida albicans; assay: Induction of apoptosis in Candida albicans ATCC 90028 protoplast assessed as viable cells at 248 uM after 48 hrs Annexin V-FITC/propidium iodide staining based flow cytometric analysis (reference value: 96.38 +/- 2.05%); type: functional
[30] = system: Candida albicans; assay: Induction of apoptosis in Candida albicans ATCC 90028 planktonic forms assessed as accumulation at subG1 phase at 1 to 128 ug/ml by ethidium bromide staining based gel electrophoresis and confocal laser scanning microscopy; type: functional, organism-based
[31] = system: Candida albicans; assay: Antifungal activity against Candida albicans ATCC 90028 infected in Galleria mellonella larvae infected with 31 uM compound pre-treated cell suspensions assessed as melanization incubated in dark for 144 hrs at 30 degC and measured every 24 hrs (reference value: 65%); type: functional

CC(Cn1cnc2c1c(=O)n(C)c(=O)n2C)OCc1cn(CCCn2nc3c(Br)c(Br)c(Br)c(Br)c3n2)nn1 (stereo unspecified)
Activity [1]: 98% | Activity [2]: inactive | Activity [3]: 2.87% | Activity [4]: Dose-dependent effect | survival at 20 µM [5]: 100% | inhibition [6]: inactive | Activity_index [7]: 53 | Activity [8]: 0.22% | Ratio [9]: 2 | Activity [10]: Active | Activity [11]: inactive | fold change (FC) [12]: 2 | Activity [13]: Active | Activity [14]: Toxic | log(activity) [15]: 6.74 | Activity [16]: inactive | Activity [17]: 80% | Activity [18]: 2.87% | Activity [19]: Active

CC(CN1c2ccccc2Sc2ccccc21)OC(=O)OC(C)Cn1cnc2c1c(=O)n(C)c(=O)n2C (stereo unspecified)
Activity [20]: Active | Activity [21]: inactive | Activity [22]: 1.2% | Activity [23]: Active | Activity [24]: inactive | Activity [25]: inactive | Activity [26]: Active | Activity [27]: inactive | Activity [28]: Active | Activity [29]: 2.8% | Activity [30]: inactive | Activity [31]: 5 - 15%
